{"source": "ChEMBL document CHEMBL4346672", "about": "“Antimicrobial and KPC/AmpC inhibitory activity of functionalized benzosiloxaboroles” (Eur J Med Chem, 2019)", "key": {"Pichia kudriavzevii [1]": {"system": "Pichia kudriavzevii", "assay": "Antifungal activity against Candida krusei ATCC 6258 assessed as decrease in fungal cell growth incubated for 24 hrs by E-test", "assay_type": "functional", "settings": "ATCC 6258, 24 h", "procedure,_shortened": "(§1)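 Yeasts were first subcultured on Sabouraud dextrose agar at 30 °C for 24–48 h. […] The MIC was recorded per Etest recommendations, which covers cases where macro-colonies persist inside the ellipse.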"}, "Candida tropicalis [2]": {"system": "Candida tropicalis", "assay": "Antifungal activity against Candida tropicalis IBA 171 assessed as decrease in fungal cell growth incubated for 24 hrs by E-test", "assay_type": "functional", "settings": "IBA 171, 24 h", "procedure,_shortened": "as §1"}, "Candida albicans [3]": {"system": "Candida albicans", "assay": "Antifungal activity against Candida albicans ATCC 90028 assessed as diameter of zone inhibition at 0.025 mg incubated for 24 hrs by disc diffusion method", "assay_type": "functional", "settings": "ATCC 90028, 24 h, read-out: DIZ", "procedure,_shortened": "(§2)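 Disc diffusion on Mueller-Hinton II agar with 2% glucose and 0.5 mg/L methylene blue. Compounds were dissolved in DMSO. Yeasts were subcultured on Sabouraud dextrose agar for 24–48 h at 30 °C before testing. Plates were incubated at 35 °C for 24 h.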"}, "Saccharomyces cerevisiae [4]": {"system": "Saccharomyces cerevisiae", "assay": "Antifungal activity against Saccharomyces cerevisiae ATCC 9763 diameter of zone inhibition at 0.025 mg incubated for 24 hrs by disc diffusion method", "assay_type": "functional", "settings": "ATCC 9763, 24 h, read-out: DIZ", "procedure,_shortened": "as §2"}, "Candida tropicalis [5]": {"system": "Candida tropicalis", "assay": "Antifungal activity against Candida tropicalis IBA 171 assessed as diameter of zone inhibition at 0.025 mg incubated for 24 hrs by disc diffusion method", "assay_type": "functional", "settings": "IBA 171, 24 h, read-out: DIZ", "procedure,_shortened": "as §2"}, "[6]": {"system": "Meyerozyma guilliermondii", "assay": "Antifungal activity against Candida guilliermondii IBA 155 assessed as diameter of zone inhibition at 0.025 mg incubated for 24 hrs by disc diffusion method", "assay_type": "functional", "settings": "IBA 155, 24 h, read-out: DIZ", "procedure,_shortened": "as §2"}, "Pichia kudriavzevii [7]": {"system": "Pichia kudriavzevii", "assay": "Antifungal activity against Candida krusei ATCC 6258 assessed as diameter of zone inhibition at 0.025 mg incubated for 24 hrs by disc diffusion method", "assay_type": "functional", "settings": "ATCC 6258, 24 h, read-out: DIZ", "procedure,_shortened": "as §2"}, "[8]": {"system": "Meyerozyma guilliermondii", "assay": "Antifungal activity against Candida guilliermondii IBA 155 assessed as decrease in fungal cell growth incubated for 24 hrs by E-test", "assay_type": "functional", "settings": "IBA 155, 24 h", "procedure,_shortened": "as §1"}, "Saccharomyces cerevisiae [9]": {"system": "Saccharomyces cerevisiae", "assay": "Antifungal activity against Saccharomyces cerevisiae ATCC 9763 assessed as decrease in fungal cell growth incubated for 24 hrs by E-test", "assay_type": "functional", "settings": "ATCC 9763, 24 h", "procedure,_shortened": "(§3)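 Yeast strains were stored at -80 °C and subcultured twice on Sabouraud dextrose agar for 24–48 h at 30 °C before testing.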"}, "Candida albicans [10]": {"system": "Candida albicans", "assay": "Antifungal activity against Candida albicans ATCC 90028 assessed as decrease in fungal cell growth incubated for 24 hrs by E-test", "assay_type": "functional", "settings": "ATCC 90028, 24 h", "procedure,_shortened": "as §3"}, "Candida parapsilosis [11]": {"system": "Candida parapsilosis", "assay": "Antifungal activity against Candida parapsilosis ATCC 22019 assessed as decrease in fungal cell growth incubated for 24 hrs by E-test", "assay_type": "functional", "settings": "Lodderomyces parapsilosis, ATCC 22019, 24 h", "procedure,_shortened": "as §1"}, "Candida parapsilosis [12]": {"system": "Candida parapsilosis", "assay": "Antifungal activity against Candida parapsilosis ATCC 22019 assessed as diameter of zone inhibition at 0.025 mg incubated for 24 hrs by disc diffusion method", "assay_type": "functional", "settings": "Lodderomyces parapsilosis, ATCC 22019, 24 h; read-out: DIZ", "procedure,_shortened": "as §2"}, "Candida parapsilosis [13]": {"system": "Candida parapsilosis", "assay": "Antifungal activity against Candida parapsilosis ATCC 22019 assessed as diameter of zone inhibition incubated for 24 hrs by CLSI disc diffusion method", "assay_type": "functional", "procedure,_shortened": "(§4)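 Yeast disc diffusion on Mueller-Hinton agar supplemented with 2% glucose and 0.5 mg/L methylene blue. Compounds in DMSO. Yeasts subcultured on Sabouraud dextrose agar before testing. Zones read after 35 °C, 24 h.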"}, "Proteus mirabilis": {"system": "Proteus mirabilis", "assay": "Antibacterial activity against Proteus mirabilis ATCC 12453 assessed as diameter of zone inhibition measured after 18 hrs by CLSI disc diffusion method", "assay_type": "functional", "procedure,_shortened": "(§5)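 Disc diffusion on Mueller-Hinton II agar. Compounds dissolved in DMSO. Strains stored at -80 °C and subcultured twice on tryptic soy agar before testing. Inhibition zones read after 35 °C, 18 h.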"}, "Saccharomyces cerevisiae [14]": {"system": "Saccharomyces cerevisiae", "assay": "Antifungal activity against Saccharomyces cerevisiae ATCC 9763 diameter of zone inhibition incubated for 24 hrs by CLSI disc diffusion method", "assay_type": "functional", "procedure,_shortened": "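Disc-diffusion run on Mueller-Hinton II agar with 2% glucose and 0.5 mg/L methylene blue, using compounds in DMSO. Yeast was precultured on Sabouraud dextrose agar (24–48 h, 30 °C). Zones read after 24 h at 35 °C.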"}, "[15]": {"assay": "Dissociation constant, pKa2 of compound in 0.1 M NaOH by potentiometric analysis", "assay_type": "physicochemical"}, "Enterobacter cloacae": {"system": "Enterobacter cloacae", "assay": "Antibacterial activity against Enterobacter cloacae DSM 6234 assessed as diameter of zone inhibition measured after 18 hrs by CLSI disc diffusion method", "assay_type": "functional", "procedure,_shortened": "as §5"}, "Staphylococcus aureus": {"system": "Staphylococcus aureus", "assay": "Antibacterial activity against Staphylococcus aureus ATCC 6538P assessed as diameter of zone inhibition measured after 18 hrs by CLSI disc diffusion method", "assay_type": "functional", "procedure,_shortened": "as §5"}, "Serratia marcescens": {"system": "Serratia marcescens", "settings": "ATCC 13880"}, "Pichia kudriavzevii [16]": {"system": "Pichia kudriavzevii", "assay": "Antifungal activity against Candida krusei ATCC 6258 assessed as diameter of zone inhibition incubated for 24 hrs by CLSI disc diffusion method", "assay_type": "functional", "procedure,_shortened": "as §4"}, "[17]": {"system": "Bordetella bronchiseptica", "assay": "Antibacterial activity against Bordetella bronchiseptica ATCC 4617 assessed as diameter of zone inhibition measured after 18 hrs by CLSI disc diffusion method", "assay_type": "functional", "procedure,_shortened": "as §5"}, "Escherichia coli": {"system": "Escherichia coli", "assay": "Antibacterial activity against Escherichia coli ATCC 25922 assessed as diameter of zone inhibition measured after 18 hrs by CLSI disc diffusion method", "assay_type": "functional", "procedure,_shortened": "as §5"}, "Burkholderia cepacia": {"system": "Burkholderia cepacia", "assay": "Antibacterial activity against Burkholderia cepacia ATCC 25416 assessed as diameter of zone inhibition measured after 18 hrs by CLSI disc diffusion method", "assay_type": "functional", "procedure,_shortened": "as §5"}, "Klebsiella pneumoniae": {"system": "Klebsiella pneumoniae", "settings": "ATCC 13883"}, "Candida albicans [18]": {"system": "Candida albicans", "assay": "Antifungal activity against Candida albicans ATCC 90028 assessed as diameter of zone inhibition incubated for 24 hrs by CLSI disc diffusion method", "assay_type": "functional", "procedure,_shortened": "as §4"}, "[19]": {"assay": "Dissociation constant, pKa1 of compound in 0.1 M NaOH by potentiometric analysis", "assay_type": "physicochemical"}, "Enterococcus faecium": {"system": "Enterococcus faecium", "assay": "Antibacterial activity against Enterococcus faecium ATCC 6057 assessed as diameter of zone inhibition measured after 18 hrs by CLSI disc diffusion method", "assay_type": "functional", "procedure,_shortened": "as §5"}, "Candida tropicalis [20]": {"system": "Candida tropicalis", "assay": "Antifungal activity against Candida tropicalis IBA 171 assessed as diameter of zone inhibition incubated for 24 hrs by CLSI disc diffusion method", "assay_type": "functional", "procedure,_shortened": "as §4"}, "[21]": {"system": "Staphylococcus epidermidis", "assay": "Antibacterial activity against Staphylococcus epidermidis ATCC 12228 assessed as diameter of zone inhibition measured after 18 hrs by CLSI disc diffusion method", "assay_type": "functional", "procedure,_shortened": "as §5"}, "Bacillus subtilis": {"system": "Bacillus subtilis", "assay": "Antibacterial activity against Bacillus subtilis ATCC 6633 assessed as diameter of zone inhibition measured after 18 hrs by CLSI disc diffusion method", "assay_type": "functional", "procedure,_shortened": "as §5"}, "Pseudomonas aeruginosa": {"system": "Pseudomonas aeruginosa", "assay": "Antibacterial activity against Pseudomonas aeruginosa ATCC 27853 assessed as diameter of zone inhibition measured after 18 hrs by CLSI disc diffusion method", "assay_type": "functional, organism-based", "procedure,_shortened": "as §5"}, "Acinetobacter baumannii": {"system": "Acinetobacter baumannii", "assay": "Antibacterial activity against Acinetobacter baumannii ATCC 19606 assessed as diameter of zone inhibition measured after 18 hrs by CLSI disc diffusion method", "assay_type": "functional", "procedure,_shortened": "as §5"}, "Enterococcus faecalis": {"system": "Enterococcus faecalis", "assay": "Antibacterial activity against Enterococcus faecalis ATCC 29212 assessed as diameter of zone inhibition measured after 18 hrs by CLSI disc diffusion method", "assay_type": "functional", "procedure,_shortened": "as §5"}, "[22]": {"system": "Meyerozyma guilliermondii", "assay": "Antifungal activity against Candida guilliermondii IBA 155 assessed as diameter of zone inhibition incubated for 24 hrs by CLSI disc diffusion method", "assay_type": "functional", "procedure,_shortened": "as §4"}, "[23]": {"system": "Stenotrophomonas maltophilia", "assay": "Antibacterial activity against Stenotrophomonas maltophilia ATCC 13637 assessed as diameter of zone inhibition measured after 18 hrs by CLSI disc diffusion method", "assay_type": "functional", "procedure,_shortened": "as §5"}}, "note": "Activity calls are given as the source filed them. The calls are words filed in the database; no cut-off is given here."}
{"molecule": "OC(Cn1cncn1)(Cn1cncn1)c1ccc(F)cc1F", "note": "[FLUCONAZOLE]", "values": [{"measurement": "MIC", "setting": "Pichia kudriavzevii [1]", "result": 64, "unit": "mg/L"}, {"measurement": "MIC", "setting": "Candida tropicalis [2]", "result": 0.38, "unit": "mg/L"}, {"measurement": "zone of inhibition at 25 µg/disc", "setting": "Candida albicans [3]", "result": 43, "unit": "mm"}, {"measurement": "zone of inhibition at 25 µg/disc", "setting": "Saccharomyces cerevisiae [4]", "result": 12, "unit": "mm"}, {"measurement": "zone of inhibition at 25 µg/disc", "setting": "Candida tropicalis [5]", "result": 39, "unit": "mm"}, {"measurement": "zone of inhibition at 25 µg/disc", "setting": "[6]", "result": 40, "unit": "mm"}, {"measurement": "zone of inhibition at 25 µg/disc", "setting": "Pichia kudriavzevii [7]", "result": 16, "unit": "mm"}, {"measurement": "MIC", "setting": "[8]", "result": 0.75, "unit": "mg/L"}, {"measurement": "MIC", "setting": "Saccharomyces cerevisiae [9]", "result": 16, "unit": "mg/L"}, {"measurement": "MIC", "setting": "Candida albicans [10]", "result": 1, "unit": "mg/L"}, {"measurement": "MIC", "setting": "Candida parapsilosis [11]", "result": 2, "unit": "mg/L"}, {"measurement": "zone of inhibition at 25 µg/disc", "setting": "Candida parapsilosis [12]", "result": 32, "unit": "mm"}]}
{"molecule": "C[Si]1(C)OB(O)c2cc3c(c(F)c21)[Si](C)(C)OB3O", "values": [{"measurement": "diameter of the inhibition zone (DIZ)", "setting": "Candida parapsilosis [13]", "result": "inactive"}, {"measurement": "diameter of the inhibition zone (DIZ)", "setting": "Proteus mirabilis", "result": "inactive"}, {"measurement": "diameter of the inhibition zone (DIZ)", "setting": "Saccharomyces cerevisiae [14]", "result": "inactive"}, {"measurement": "pKa", "setting": "[15]", "result": 8.6}, {"measurement": "diameter of the inhibition zone (DIZ)", "setting": "Enterobacter cloacae", "result": "inactive"}, {"measurement": "diameter of the inhibition zone (DIZ)", "setting": "Staphylococcus aureus", "result": 22, "unit": "mm"}, {"measurement": "DIZ", "setting": "Serratia marcescens", "result": "inactive"}, {"measurement": "diameter of the inhibition zone (DIZ)", "setting": "Pichia kudriavzevii [16]", "result": "inactive"}, {"measurement": "diameter of the inhibition zone (DIZ)", "setting": "[17]", "result": "inactive"}, {"measurement": "diameter of the inhibition zone (DIZ)", "setting": "Escherichia coli", "result": "inactive"}, {"measurement": "diameter of the inhibition zone (DIZ)", "setting": "Burkholderia cepacia", "result": "inactive"}, {"measurement": "DIZ", "setting": "Klebsiella pneumoniae", "result": "inactive"}, {"measurement": "diameter of the inhibition zone (DIZ)", "setting": "Candida albicans [18]", "result": 11, "unit": "mm"}, {"measurement": "pKa", "setting": "[19]", "result": 5.9}, {"measurement": "diameter of the inhibition zone (DIZ)", "setting": "Enterococcus faecium", "result": 16, "unit": "mm"}, {"measurement": "diameter of the inhibition zone (DIZ)", "setting": "Candida tropicalis [20]", "result": "inactive"}, {"measurement": "diameter of the inhibition zone (DIZ)", "setting": "[21]", "result": 34, "unit": "mm"}, {"measurement": "diameter of the inhibition zone (DIZ)", "setting": "Bacillus subtilis", "result": 27, "unit": "mm"}, {"measurement": "diameter of the inhibition zone (DIZ)", "setting": "Pseudomonas aeruginosa", "result": "inactive"}, {"measurement": "diameter of the inhibition zone (DIZ)", "setting": "Acinetobacter baumannii", "result": "inactive"}, {"measurement": "diameter of the inhibition zone (DIZ)", "setting": "Enterococcus faecalis", "result": 15, "unit": "mm"}, {"measurement": "diameter of the inhibition zone (DIZ)", "setting": "[22]", "result": "inactive"}, {"measurement": "diameter of the inhibition zone (DIZ)", "setting": "[23]", "result": "inactive"}]}
